The values that follow come from paper PMC4058332 (ChemMedChem, 2013).

pIC50, pKd, pKi: −log10 of the molar value. “Also recorded” adds a separate entry of the source.

One series addresses uPAR (Homo sapiens, UniProt Q03405). The series can be described thus: Fluorescence polarization competition assay, displacement of AE147-FAM peptide. The conditions noted are these: uPAR 320 nM, AE147-FAM 100 nM. The series is classed as binding. The method, boiled down:
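Competition binding: test compound diluted in DMSO, then in PBS with 0.01% Triton X-100 (final 100 μM to 0.046 μM). uPAR preincubated with compound ≥15 min, then fluorescein-labelled AE147 peptide added (final uPAR 320 nM, peptide 100 nM, DMSO 2%). Duplicate wells; polarization read at ex 485/em 530 nm. mP values converted to % inhibition; Ki from an online Ki calculator.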
A general note: Polarisation of emitted light reports the rotation of a fluorescent probe.

Series [1] concerns the target urokinase receptor (uPAR) (UniProt Q03405). In words: fluorescence polarisation.
Series [2] concerns MDA-MB-231 cells. In words: Apoptosis assay, flow cytometry with Annexin V-FITC and PI staining. The conditions noted are these: 24 h; for Percentage apoptosis: Annexin V-positive/PI-negative cells; for Percentage necrosis: Annexin V-positive/PI-positive cells. The series is classed as cell-based. The method, boiled down:
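MDA-MB-231 cells exposed 24 h to test compound at increasing concentrations or 1% DMSO, stained with Annexin V-FITC and PI, and analysed by flow cytometry. Apoptotic = Annexin V-positive/PI-negative; necrotic = Annexin V-positive/PI-positive, each as % of cells.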

For series [3], the system named is phospho-p44/42 MAPK in MDA-MB-231 cells. In words: Western blot analysis of p44/42 MAPK phosphorylation. The series is classed as cell-based. To be noted: 50 μM, 30 min, serum starved cells on fibronectin. In short, it runs like this: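 Serum-starved MDA-MB-231 cells (1.5 × 10^6/well) plated on wells coated with 30 ng μl-1 fibronectin, with 50 μM test compound or DMSO, for 30 min. Lysed in RIPA with protease/phosphatase inhibitors. 30 μg protein run on 10% SDS-PAGE and blotted. Probed overnight at 4°C with phospho-p44/42 (Thr202/Tyr204) or total p44/42 antibodies (1:2000), then fluorescent secondaries; actin loading control.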
On the technique in general: Immunoblotting shows a protein as a band on a membrane.

The next series relates to MDA-MB-231 invasion. In words: Matrigel Boyden chamber invasion assay. The series is classed as cell-based. In short, it runs like this:
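Matrigel invasion chambers; insert underside coated with 30 ng μl-1 fibronectin overnight at 4 °C; inserts equilibrated 2 h in serum-free medium. After 4 h starvation, 5 × 10^4 MDA-MB-231 cells in 0.1% FBS medium with test compound or 1% DMSO placed upper; 10% FBS medium with same compound lower. After 16 h at 37°C, invaded cells methanol-fixed, hematoxylin-stained, counted in ten 200× fields.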

For a further series, the system named is MDA-MB-231 migration. The series can be described thus: Wound healing migration assay. The series is classed as cell-based. In short, it runs like this:
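Confluent MDA-MB-231 monolayers scratched with a pipette tip, washed, and cultured in complete medium with test compound. Wound closure measured as distance between wound edges in three random regions immediately after wounding and at 16 h and 40 h, by microscopy.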

For series [4], the system named is MDA-MB-231 cells. The series can be described thus: Cell viability by MTT at 16 h, time frame of invasion and migration studies. The series is classed as cell-based. In short, it runs like this:
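MDA-MB-231 viability read by MTT after 16 h exposure to test compound, matching the time frame of the invasion and migration assays.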

Series [5] deals with MDA-MB-231 cells. In words: Cell viability by MTT assay, 3 days. The series is classed as cell-based. The conditions noted are these: Homo sapiens, MDA-MB-231, read-out: IC50, MTT. In short, it runs like this:
(§1)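 Cells (10^4/well) plated overnight, then exposed to test compound or DMSO control for 3 days. Viability by MTT, absorbance 570 nm with 630 nm reference. Culture: MDA-MB-231 and PANC-1 in DMEM, AsPC-1 in RPMI medium, each with 10% FBS and 1% penicillin/streptomycin, 37°C, 5% CO2.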

A further series deals with AsPC-1 cells. In words: Cell viability by MTT assay, 3 days. The series is classed as cell-based. To be noted: Homo sapiens, ASPC1, read-out: IC50, MTT. In short, it runs like this: as §1
(Formazan colour is commonly taken as a measure of viable cells.)

For a further series, the system named is PANC-1 cells. In words: Cell viability by MTT assay, 3 days. The series is classed as cell-based. To be noted: Homo sapiens, PANC-1, read-out: IC50, MTT. The method, boiled down:
as §1

Series [6] relates to NF-κB, HIF1α and ERK in MDA-MB-231 cells. In words: Luciferase reporter assay. The series is classed as cell-based. The conditions noted are these: 25 μM. The method, boiled down:
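MDA-MB-231 cells transfected with pathway-focused reporters (NF-κB, hypoxia, MAPK/ERK); medium switched to complete DMEM (10% FBS) 16 h after transfection. Test compound (25 μM) added at 46 h; dual-luciferase readout (firefly/Renilla) at 48 h. Fold change = normalized ratio of treated reporter divided by that of untreated reporter; triplicate.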

In series [7] the test system is MDA-MB-231 matrix metalloproteinase (MMP-9) activity. In words: Gelatin zymography. The series is classed as cell-based. The conditions noted are these: read-out: IC50, MMP-9 activity, 24 h treatment. In short, it runs like this: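 MDA-MB-231 cells treated with test compound 24 h in serum-free medium. Conditioned medium concentrated and run on 7.5% SDS gels with 1 mg/mL gelatin. Gels washed twice in 2.5% Triton X-100 (30 min, room temperature), incubated 36 h at 37 °C in 50 mM Tris-HCl pH 7.6, 200 mM NaCl, 10 mM CaCl2, 0.02% Brij 35. Coomassie-stained; clear MMP-9 bands quantified by imaging.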

Another series relates to MDA-MB-231 cell adhesion. The series can be described thus: Cell adhesion to fibronectin. The series is classed as cell-based. To be noted: Homo sapiens, MDA-MB-231, read-out: IC50, cell adhesion. The method, boiled down:
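Wells coated with 15 ng μl-1 fibronectin overnight at 4 °C, blocked 1 h with 2% BSA/PBS. MDA-MB-231 cells serum-starved 4 h, suspended at 2.5 × 10^4 cells ml-1 in 0.1% FBS DMEM with test compound at various concentrations or DMSO, and held 90 min at 37 °C. Washed three times with PBS; adherent cells by MTT (570/630 nm).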

Chain of uPAR (Q03405 23-335): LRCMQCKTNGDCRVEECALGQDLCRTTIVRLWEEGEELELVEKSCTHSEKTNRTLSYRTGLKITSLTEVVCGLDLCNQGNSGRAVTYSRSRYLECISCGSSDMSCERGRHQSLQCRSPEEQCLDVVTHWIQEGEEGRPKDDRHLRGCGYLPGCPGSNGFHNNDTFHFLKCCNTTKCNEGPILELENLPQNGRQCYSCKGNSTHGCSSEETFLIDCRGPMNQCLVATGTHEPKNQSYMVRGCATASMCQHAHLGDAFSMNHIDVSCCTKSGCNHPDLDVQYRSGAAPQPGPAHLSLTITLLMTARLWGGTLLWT
Chain of urokinase receptor (uPAR) (Q03405 23-305): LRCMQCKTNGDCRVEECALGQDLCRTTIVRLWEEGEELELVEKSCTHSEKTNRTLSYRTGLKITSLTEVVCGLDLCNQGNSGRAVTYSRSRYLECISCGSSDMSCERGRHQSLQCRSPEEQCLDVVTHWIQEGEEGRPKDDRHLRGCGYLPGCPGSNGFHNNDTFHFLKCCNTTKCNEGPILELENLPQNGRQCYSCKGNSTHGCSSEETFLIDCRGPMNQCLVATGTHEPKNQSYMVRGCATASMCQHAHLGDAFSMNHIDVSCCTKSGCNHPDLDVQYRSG

In the case of `COc1cc(NC(=O)c2cnn(-c3ccc(C)c(C)c3)c2C2CCNCC2)cc(C(F)(F)F)c1` [1e, 1-(3,4-dimethylphenyl)-N-(3-methoxy-5-(trifluoromethyl)phenyl)-5-(piperidin-4-yl)-1H-pyrazole-4-carboxamide], the negative logarithm of the Ki (pKi) on uPAR (Ki) was 4.29.

For the compound “fluorescently-labeled AE147 peptide AE147-FAM”, in [1], the pKd was 6.30.

On to `CCOc1ccccc1NC(=O)C1CC(=O)N(c2ccc(OC)cc2)C1c1ccc(OC)cc1` (stereo not shown) [compound 3, N-(2-ethoxyphenyl)-1,2-bis(4-methoxyphenyl)-5-oxopyrrolidine-3-carboxamide], for which the Percentage apoptosis in the series on MDA-MB-231 cells [2] (1 μM) turned out to be 2%; in the series on MDA-MB-231 cells [2] (10 μM), 1%; in the series with MDA-MB-231 cells [2] (25 μM) it was 2%; with MDA-MB-231 cells [2] (50 μM) it was 4%. In addition, the Percentage necrosis in the series on MDA-MB-231 cells [2] (1 μM) came out at 6%; in the series on MDA-MB-231 cells [2] (10 μM), 3%; in the series on MDA-MB-231 cells [2] (25 μM), 8%; in the series with MDA-MB-231 cells [2] (50 μM), 7%. Besides, in series [3], the “effect on p44/42 MAPK phosphorylation” value is recorded as “no inhibition”. The effect on invasion result in the series with MDA-MB-231 invasion (25 μM) was “moderate inhibition of invasion”. Also, in the series on MDA-MB-231 invasion (Homo sapiens, MDA-MB-231, read-out: inhibition of cell invasion), the inhibition at 25 µM is 50%. Moreover, the effect on migration entry in the series with MDA-MB-231 migration (25 μM, wound healing) was “no effect on migration”. In addition, the cytotoxicity result in the series with MDA-MB-231 cells [4] (25 μM, MTT at 16 h) is on record as “not cytotoxic”.

With `COc1ccc(N2C(=O)CCC(C(=O)Nc3ccc(OC)cc3OC)C2c2ccc(F)cc2)cc1` (stereo not drawn) [compound 4, anti-N-(2,4-dimethoxyphenyl)-2-(4-fluorophenyl)-1-(4-methoxyphenyl)-6-oxopiperidine-3-carboxamide], the pKi on uPAR is 4.72. The Percentage apoptosis turned out to be 4% in the series with MDA-MB-231 cells [2] (1 μM), 2% in the series with MDA-MB-231 cells [2] (10 μM), 3% in the series with MDA-MB-231 cells [2] (25 μM) and 3% with MDA-MB-231 cells [2] (50 μM). The Percentage necrosis in the series with MDA-MB-231 cells [2] (1 μM) is recorded as 3%; in the series on MDA-MB-231 cells [2] (10 μM) it was 14%; in the series with MDA-MB-231 cells [2] (25 μM), 6%; with MDA-MB-231 cells [2] (50 μM), 5%. Further, the “effect on p44/42 MAPK phosphorylation” value in series [3] is on record as “no inhibition”.

The compound `Cc1ccc(-n2ncc(C(=O)Nc3ccc(C(C)C)cc3)c2C2CCNCC2)cc1C` [1h, 1-(3,4-dimethylphenyl)-N-(4-isopropylphenyl)-5-(piperidin-4-yl)-1H-pyrazole-4-carboxamide] gave a pKi on uPAR (Ki) of 4.20.

At uPAR (Ki), `Cc1ccc(-n2ncc(C(=O)NCCc3ccc(F)cc3)c2C2CCNCC2)cc1C` [1g, 1-(3,4-dimethylphenyl)-N-(4-fluorophenethyl)-5-(piperidin-4-yl)-1H-pyrazole-4-carboxamide] gave a negative-log Ki (pKi) of 4.55.

In turn, `CCCc1ccc(NC(=O)c2cnn(-c3ccc(C)c(C)c3)c2C2CCNCC2)cc1` [1i, 1-(3,4-dimethylphenyl)-5-(piperidin-4-yl)-N-(4-propylphenyl)-1H-pyrazole-4-carboxamide] had a pKi on uPAR (Ki) of 4.50. For the same compound, the Percentage apoptosis was 11% in the series on MDA-MB-231 cells [2] (1 μM), 6% with MDA-MB-231 cells [2] (10 μM), 46% in the series on MDA-MB-231 cells [2] (25 μM) and 86% with MDA-MB-231 cells [2] (50 μM). The Percentage necrosis in the series with MDA-MB-231 cells [2] (1 μM) was 7%; in the series with MDA-MB-231 cells [2] (10 μM), 9%; with MDA-MB-231 cells [2] (25 μM), 10%; in the series with MDA-MB-231 cells [2] (50 μM) it was 12%. Moreover, the “effect on p44/42 MAPK phosphorylation” value in [3] is recorded as “significantly impaired”.

In turn, `Cc1ccc(-n2ncc(C(=O)Nc3ccccc3OCc3ccccc3)c2C2CCNCC2)cc1C` [1f, N-(2-(benzyloxy)phenyl)-1-(3,4-dimethylphenyl)-5-(piperidin-4-yl)-1H-pyrazole-4-carboxamide] showed a negative-log Ki (pKi) on uPAR (Ki) of 4.76. Further, the pIC50 is 4.60 in the series on MDA-MB-231 cells [5]; 4.85 in the series with AsPC-1 cells; 4.66 in the series with PANC-1 cells; above 5.00 in the series on MDA-MB-231 invasion (Homo sapiens, MDA-MB-231, read-out: IC50, invasion); 4.55 in series [7]; around 4.60 with MDA-MB-231 cell adhesion. In addition, the Percentage apoptosis in the series with MDA-MB-231 cells [2] (1 μM) is on record as 3%; with MDA-MB-231 cells [2] (10 μM) it was 45%; with MDA-MB-231 cells [2] (25 μM) it was 76%; in the series on MDA-MB-231 cells [2] (50 μM) it was 61%. For the same compound, the Percentage necrosis with MDA-MB-231 cells [2] (1 μM) is listed as 7%; in the series with MDA-MB-231 cells [2] (10 μM), 15%; in the series on MDA-MB-231 cells [2] (25 μM), 8%; in the series on MDA-MB-231 cells [2] (50 μM), 21%. In addition, the “effect on p44/42 MAPK phosphorylation” value in series [3] was “significantly impaired”. In series [6], the “effect on NF-κB, HIF1α and ERK reporter pathways” value is “impaired all three pathways”. Further, the effect on invasion entry with MDA-MB-231 invasion (10 μM) is recorded as “inhibited invasion”; in the series on MDA-MB-231 invasion (25 μM), “completely inhibited invasion; also recorded: complete inhibition of invasion”. For the same compound, in the series with MDA-MB-231 migration (Homo sapiens, MDA-MB-231, read-out: inhibition of cell migration), the inhibition at 25 µM was 70%. Moreover, the inhibition at 10 µM in the series with MDA-MB-231 cells [4] (Homo sapiens, MDA-MB-231, 16 h, read-out: inhibition of cell growth) turned out to be 20%.

What is called pKi is the Ki on a negative log10 scale, so that one unit is a factor of ten. A lower pKi goes with a large Ki. What is called pKd is the Kd on a negative log10 scale, so that one unit is a factor of ten. Lower therefore signals a large Kd. As usually defined, the pIC50 is the negative decadic logarithm of the IC50, by convention in mol/L.
